Calls of active or inactive are those of the source. The calls are words filed in the database; no cut-off is given here.
Legend:
[1] = Chromatographic hydrophobicity index, log D of the compound at pH 7.4 by HPLC analysis; type: physicochemical; conditions: buffer
Method in brief: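 DMSO stocks (10 mM) diluted to 0.25 mM in 50:50 acetonitrile:water. Run on C18 HPLC at 20 °C, 1 mL/min. Mobile phase 10 mM ammonium acetate pH 7.4 with an acetonitrile gradient. Retention times calibrated against a standard mix of eleven reference compounds, then converted to CHIlogD.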

HeLa [2] = assay: Antiproliferative activity against human HeLa cells assessed as reduction in cell proliferation at 150 uM incubated for 24 to 72 hrs by haemocytometry; type: cell-based
[3] = biological target: T1, Von Hippel-Lindau disease tumor suppressor/Elongin B/Elongin C (Homo sapiens) (UniProt P40337+Q15370+Q15369); assay: Inhibition of VBC in human HeLa cells expressing HRE-luciferase reporter gene assessed as reduction in HIF transcriptional activity at 1 to 250 uM after 24 hrs by luciferase reporter gene assay; type: cell-based
[4] = biological target: T1, Von Hippel-Lindau disease tumor suppressor/Elongin B/Elongin C (Homo sapiens); assay: Binding affinity to VBC (unknown origin) assessed as dissociation rate constant at 50 uM after 160 secs at 10 degC by surface plasmon resonance assay; type: protein-complex assay
Method in brief: (§1)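 SPR on a Biacore T100 at 10 and 20 °C against VBC complex. Ligand stock 50 μM in DMSO, 2-fold serial dilutions in SPR buffer (20 mM HEPES, 150 mM NaCl, 1 mM DTT, 0.005% Tween P20, pH 7.0). Kd taken as koff/kon.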

[5] = biological target: T1, Von Hippel-Lindau disease tumor suppressor/Elongin B/Elongin C (Homo sapiens)
[6] = Intrinsic clearance in CD1 mouse liver microsomes at 0.5 uM up to 30 mins by UPLC-MS/MS analysis; type: ADME, microsome; conditions: 0.5 h
Method in brief: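 Compound at 0.5 μM with female CD1 mouse liver microsomes (0.5 mg/mL) in 50 mM potassium phosphate pH 7.4, started with excess NADPH. Samples quenched in acetonitrile at 0, 3, 6, 9, 15 and 30 min; UPLC-MS/MS against internal standard. Decay rate constant converted to CLi assuming 52.5 mg microsomal protein/g liver. Verapamil as assay control.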

[7] = biological target: T1, Von Hippel-Lindau disease tumor suppressor/Elongin B/Elongin C (Homo sapiens); assay: Inhibition of VBC in human HeLa cells assessed as HIF-1alpha stabilization by measuring HIF-1alpha protein levels at 50 uM after 2 hrs by Western blot analysis; type: cell-based; parameters: scale not given: the % may be the effect or the level left
Method in brief: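 HeLa (ATCC) grown in DMEM with 10% FBS, L-glutamine and penicillin/streptomycin at 37 °C; mycoplasma-tested. Treated 2 h in fresh medium, 1% DMSO as vehicle control. Lysed in RIPA buffer with protease inhibitors, SDS-PAGE, nitrocellulose blot. Anti-HIF-1α probed with β-actin as loading control, IRDye 800CW secondary for detection. Levels normalized to a reference VHL inhibitor.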

[8] = Half life in plasma (unknown origin) at pH 7.4 at 50 uM up to 180 mins by UPLC-MS/MS analysis; type: ADME, cell-free
Method in brief: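 Compound at 50 μM incubated at 37 °C in prewarmed plasma buffered to pH 7.4 (70:30 plasma to buffer). Aliquots were taken at 0, 30, 60, 120 and 180 min and quenched in acetonitrile with donepezil internal standard. Samples were centrifuged and analysed by UPLC-MS/MS. The rate constant was fitted as exponential decay of the compound/internal standard peak-area ratio.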

HeLa [9] = assay: Antiproliferative activity against human HeLa cells assessed as reduction in colony formation at 150 uM incubated for 24 hrs by crystal violet staining based assay; type: cell-based
Method in brief: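 HeLa cells, 500–2000 per well, seeded one day before exposure to 150 μM compound; 1% DMSO as vehicle control. Medium replaced after 24 h treatment, then grown a further week. Stained with 0.005% crystal violet in 25% methanol for 10 min at room temperature. Colonies counted on scanned plates.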

[10] = biological target: T1, Von Hippel-Lindau disease tumor suppressor/Elongin B/Elongin C (Homo sapiens); assay: Binding affinity to VBC (unknown origin) assessed as dissociation rate constant at 50 uM after 160 secs at 20 degC by surface plasmon resonance assay; type: protein-complex assay; method in brief: as §1
[11] = biological target: T1, Von Hippel-Lindau disease tumor suppressor/Elongin B/Elongin C (Homo sapiens); assay: Binding affinity to VBC (unknown origin) assessed as association rate constant at 50 uM after 60 secs at 10 degC by surface plasmon resonance assay; type: protein-complex assay; method in brief: as §1
[12] = Passive permeability of the compound in pH 7.4 PBS at 10 uM after 5 hrs by UPLC-MS/MS method based PAMPA; type: ADME; conditions: pH 7.4, 5 h
Method in brief: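 Precoated PAMPA plate with lipid–oil–lipid trilayer filter. Compound at 10 μM in PBS pH 7.4 (≤5% DMSO) in the donor well, PBS in the acceptor well. Held 5 h at room temperature; both compartments quantified by UPLC-MS/MS. Pe calculated from peak areas; data accepted only if recovery exceeded 70%. Propranolol as control.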

[13] = biological target: T1, Von Hippel-Lindau disease tumor suppressor/Elongin B/Elongin C (Homo sapiens); remark: listed apart in the source
[14] = biological target: T2, Von Hippel-Lindau disease tumor suppressor/Elongin B/Elongin C (Homo sapiens, UniProt P40337)
[15] = biological target: T2, Von Hippel-Lindau disease tumor suppressor/Elongin B/Elongin C; assay: Displacement of FAM-labeled HIF-1alpha peptide from VBC (unknown origin) by fluorescence polarization assay
[16] = biological target: T2, Von Hippel-Lindau disease tumor suppressor/Elongin B/Elongin C; remark: listed apart in the source
[17] = biological target: T1, Von Hippel-Lindau disease tumor suppressor/Elongin B/Elongin C (Homo sapiens); assay: Binding affinity to VBC (unknown origin) assessed as association rate constant at 50 uM after 60 secs at 20 degC by surface plasmon resonance assay; type: protein-complex assay; method in brief: as §1
[18] = biological target: T2, Von Hippel-Lindau disease tumor suppressor/Elongin B/Elongin C; remark: listed apart in the source

T1 sequence (P40337 whole entry, looked up): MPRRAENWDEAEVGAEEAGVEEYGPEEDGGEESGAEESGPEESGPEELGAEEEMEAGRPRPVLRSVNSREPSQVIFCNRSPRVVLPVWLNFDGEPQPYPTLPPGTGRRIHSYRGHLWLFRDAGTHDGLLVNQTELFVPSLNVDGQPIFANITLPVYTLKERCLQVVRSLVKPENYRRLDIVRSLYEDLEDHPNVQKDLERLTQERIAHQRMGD
T1 sequence (Q15369 whole entry, looked up): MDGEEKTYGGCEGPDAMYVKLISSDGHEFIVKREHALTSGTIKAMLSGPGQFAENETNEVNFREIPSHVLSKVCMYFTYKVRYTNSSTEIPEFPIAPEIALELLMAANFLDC
T1 sequence (Q15370 whole entry, looked up): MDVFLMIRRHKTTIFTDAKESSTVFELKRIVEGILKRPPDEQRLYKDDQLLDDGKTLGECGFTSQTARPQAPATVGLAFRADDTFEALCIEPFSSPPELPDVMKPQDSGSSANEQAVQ
T2 sequence (P40337 whole entry, looked up): as the sequence (P40337 whole entry, looked up) above

Row | chromatographic logD [1] | Activity [7] [%] | permeability [12] [×10⁻⁶ cm/s] | Kd [15] [nM] | SMILES | also measured
1 | 0.71 | 34 | 0.03 | 320 | Cc1ncsc1-c1ccc(CNC(=O)[C@@H]2C[C@@H](O)CN2C(=O)[C@@H](NC(=O)C2COC2)C(C)(C)C)cc1 | Kd [14]: 230 nM
2 | – | 46 | – | 370 | Cc1ncsc1-c1ccc(CNC(=O)[C@@H]2C[C@@H](O)CN2C(=O)[C@@H](NC(=O)C2(F)CC2)C(C)O)cc1 (single isomer, unassigned) | –
3 | – | 26 | – | – | CC(=O)N(C)[C@H](C(=O)N1C[C@H](O)C[C@H]1C(=O)NCc1ccc(-c2scnc2C)cc1)C(C)(C)C | –
4 | – | 33 | – | 1400 | Cc1ncsc1-c1ccc(CNC(=O)[C@@H]2C[C@@H](O)CN2C(=O)[C@@H](N2CCCC2=O)C(C)(C)C)cc1 | –
5 | 1.3 | 138 | 1.16 | 250 | Cc1ncsc1-c1ccc(CNC(=O)[C@@H]2C[C@@H](O)CN2C(=O)[C@@H](NC(=O)C2CCC2)C(C)(C)C)cc1 | Kd [16]: 271 nM; K [4]: 0.14 s⁻¹; intrinsic clearance (CLint) [6]: 3 mL/min/g; half-life at 50 µM [8]: > 3 h; K [17]: 1.1 ×10⁶ /M/s; K [10]: 0.256 s⁻¹; Kd [14]: 210 nM; K [11]: 5.17 ×10⁵ /M/s; Kd [18]: 233 nM; T1/2 [13]: 4.95 s
6 | – | 12 | – | 6500 | Cc1ncsc1-c1ccc(CNC(=O)[C@@H]2C[C@@H](O)CN2C(=O)[C@@H](NC(=O)OC(C)(C)C)C(C)(C)C)cc1 | –
7 | 1.14 | 105 | 0.61 | 170 | Cc1ncsc1-c1ccc(CNC(=O)[C@@H]2C[C@@H](O)CN2C(=O)[C@@H](NC(=O)C2CC2)C(C)(C)C)cc1 | Kd [14]: 132 nM
8 | – | 12 | – | 4900 | CC(=O)N1CC(C(=O)N[C@H](C(=O)N2C[C@H](O)C[C@H]2C(=O)NCc2ccc(-c3scnc3C)cc2)C(C)(C)C)C1 | –
9 | – | 28 | – | 500 | Cc1ncsc1-c1ccc(CNC(=O)[C@@H]2C[C@@H](O)CN2C(=O)[C@@H](NC(=O)C2CC(=O)C2)C(C)(C)C)cc1 | –
10 | – | 19 | – | 770 | Cc1ncsc1-c1ccc(CNC(=O)[C@@H]2C[C@@H](O)CN2C(=O)[C@@H](NC(=O)C(C)(C)F)C(C)(C)C)cc1 | –
11 | – | 89 | – | 200 | Cc1ncsc1-c1ccc(CNC(=O)[C@@H]2C[C@@H](O)CN2C(=O)[C@@H](NC(=O)C(Cl)(Cl)Cl)C(C)(C)C)cc1 | –
12 | 1.34 | 156 | 1.5 | 170 | CC(=O)C1(C(=O)N[C@H](C(=O)N2C[C@H](O)C[C@H]2C(=O)NCc2ccc(-c3scnc3C)cc2)C(C)(C)C)CC1 | Kd [16]: 115 nM; K [4]: 0.069 s⁻¹; T1/2 [5]: 4.1 s; intrinsic clearance (CLint) [6]: 2.5 mL/min/g; half-life at 50 µM [8]: > 3 h; K [17]: 8.2 ×10⁵ /M/s; K [10]: 0.169 s⁻¹; Kd [14]: 106 nM; K [11]: 6 ×10⁵ /M/s; Kd [18]: 97 nM; T1/2 [13]: 10 s
13 | 0.61 | 20 | 0.01 | 300 | CC(=O)NC1(C(=O)N[C@H](C(=O)N2C[C@H](O)C[C@H]2C(=O)NCc2ccc(-c3scnc3C)cc2)C(C)(C)C)CC1 | Kd [14]: 138 nM

The next lines start with the molecule.

Row | SMILES | chromatographic logD [1] | Activity [7] [%] | permeability [12] [×10⁻⁶ cm/s] | Kd [15] [nM] | also measured
14 | Cc1ncsc1-c1ccc(CNC(=O)[C@@H]2C[C@@H](O)CN2C(=O)[C@@H](NC(=O)C2(F)CC2)C(C)(C)C)cc1 | 1.63 | 175 | 2.71 | – | Activity (HeLa [2]): Toxic; inhibition [3]: Active; K [4]: 0.058 s⁻¹; T1/2 [5]: 7.07 s; intrinsic clearance (CLint) [6]: 2.9 mL/min/g; half-life at 50 µM [8]: > 3 h; Activity (HeLa [9]): Toxic; K [10]: 0.098 s⁻¹; K [11]: 2.4 ×10⁶ /M/s; T1/2 [13]: 11.9 s
15 | Cc1ncsc1-c1ccc(CNC(=O)[C@@H]2C[C@@H](O)CN2C(=O)[C@@H](NC(=O)CO)C(C)(C)C)cc1 | 0.65 | 16 | 0.01 | 200 | Kd [14]: 105 nM
16 | Cc1ncsc1-c1ccc(CNC(=O)[C@@H]2C[C@H](O)CN2C(=O)[C@@H](NC(=O)C2(C#N)CC2)C(C)(C)C)cc1 | – | – | – | – | Activity (HeLa [2]): Non-Toxic; Activity (HeLa [9]): Non-Toxic
17 | Cc1ncsc1-c1ccc(CNC(=O)[C@@H]2C[C@@H](O)CN2C(=O)[C@@H](NC(=O)CC(C)(C)C)C(C)(C)C)cc1 | – | 65 | – | 450 | –
18 | Cc1ncsc1-c1ccc(CNC(=O)[C@@H]2C[C@@H](O)CN2C(=O)[C@@H](NC(=O)C(F)(F)F)C(C)(C)C)cc1 | – | 95 | – | 270 | –
19 | CCC(=O)N[C@H](C(=O)N1C[C@H](O)C[C@H]1C(=O)NCc1ccc(-c2scnc2C)cc1)C(C)(C)C | – | 98 | – | – | –
20 | Cc1ncsc1-c1ccc(CNC(=O)[C@@H]2C[C@H](O)CN2C(=O)[C@@H](NC(=O)C2(F)CC2)C(C)(C)C)cc1 | – | – | – | – | Activity (HeLa [2]): Toxic; Activity (HeLa [9]): Toxic
21 | CC(=O)N[C@@H](C)C(=O)N1C[C@H](O)C[C@H]1C(=O)NCc1ccc(-c2scnc2C)cc1 | – | 12 | – | – | –
22 | CC(=O)N[C@H](C(=O)N1C[C@H](O)C[C@H]1C(=O)NCc1ccc(-c2scnc2C)cc1)C(C)(C)C | 0.9 | 100 | 0.12 | – | intrinsic clearance (CLint) [6]: 0.7 mL/min/g; half-life at 50 µM [8]: > 3 h
23 | Cc1ncsc1-c1ccc(CNC(=O)[C@@H]2C[C@@H](O)CN2C(=O)[C@@H](NC(=O)C2(C#N)CC2)C(C)(C)C)cc1 | 1.4 | 190 | 1.94 | – | Activity (HeLa [2]): Non-Toxic; intrinsic clearance (CLint) [6]: 3.1 mL/min/g; half-life at 50 µM [8]: > 3 h; Activity (HeLa [9]): Non-Toxic
